Measurements from ChEMBL document CHEMBL1150393, “Evaluation of radiolabeled (hetero)aromatic analogues of N-(2-diethylaminoethyl)-4-iodobenzamide for imaging and targeted radionuclide therapy of melanoma” (J Med Chem, 2008).

Columns and labels:
Settings in all cases: in vivo
Muscle tissue [1] = test: Biodistribution in muscle of C57BL/6 mouse bearing mouse B16-F0 cells at 0.74 to 0.92 MBq, iv after 6 hrs; assay type: ADME, organism-based
In short: (§1)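 Male C57BL6 mice with s.c. left-flank B16-F0 melanoma (5 × 10⁵ cells in PBS). Two mice per time point frozen in liquid nitrogen after CO₂ sacrifice. Eight 40 µm whole-body cryosections per mouse read by multiwire proportional counter. cpm/mm² converted to kBq/g and expressed as %ID/g.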

[2] = Biodistribution in Stomach content of C57BL/6 mouse bearing mouse B16-F0 cells at 0.74 to 0.92 MBq, iv after 24 hrs; assay type: ADME, organism-based; in short: as §1
[3] = Biodistribution in tumor of C57BL/6 mouse bearing mouse B16-F0 cells at 0.74 to 0.92 MBq, iv after 6 hrs; assay type: ADME, organism-based, Neoplasm
In short: (§2)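 [¹²⁵I]-labelled compound given iv by tail vein (0.1 µmol per mouse) to male C57BL6 mice bearing s.c. B16-F0 flank tumours (5 × 10⁵ cells in PBS). Two mice per time point were killed by CO₂, frozen in liquid nitrogen and cut into 40 µm cryosections, eight slices per mouse. Slice radioactivity was read on a multiwire proportional counter, converted to kBq/g and reported as %ID/g.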

[4] = Ratio of drug level in tumor to liver of C57BL/6 mouse bearing mouse B16-F0 cells at 0.74 to 0.92 MBq, iv after 6 hrs; assay type: ADME, organism-based
In short: (§3)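 Tumour and organ radioactive concentrations came from whole-body cryosection counting (40 µm slices, eight per mouse, two mice per time) after tail-vein injection of the [¹²⁵I]-labelled compound (0.1 µmol) into male C57BL6 mice bearing s.c. B16-F0 melanoma. Each value is the ratio of the tumour concentration to the organ concentration.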

Kidney [5] = test: Biodistribution in kidney of C57BL/6 mouse bearing mouse B16-F0 cells at 0.74 to 0.92 MBq, iv after 6 hrs; assay type: ADME, organism-based; in short: as §1
[6] = Biodistribution in intestinal content of C57BL/6 mouse bearing mouse B16-F0 cells at 0.74 to 0.92 MBq, iv after 1 hr; assay type: ADME, organism-based; in short: as §1
[7] = Ratio of drug level in tumor to liver of C57BL/6 mouse bearing mouse B16-F0 cells at 0.74 to 0.92 MBq, iv after 24 hrs; assay type: ADME, organism-based; in short: as §3
Brain = test: Biodistribution in brain of C57BL/6 mouse bearing mouse B16-F0 cells at 0.74 to 0.92 MBq, iv after 1 hr; assay type: ADME, organism-based; in short: as §1
[8] = Biodistribution in intestinal content of C57BL/6 mouse bearing mouse B16-F0 cells at 0.74 to 0.92 MBq, iv after 6 hrs; assay type: ADME, organism-based; in short: as §1
[9] = Biodistribution in tumor of C57BL/6 mouse bearing mouse B16-F0 cells at 0.74 to 0.92 MBq, iv after 72 hrs; assay type: ADME, organism-based, Neoplasm; in short: as §2
Blood [10] = test: Biodistribution in blood of C57BL/6 mouse bearing mouse B16-F0 cells at 0.74 to 0.92 MBq, iv after 3 hrs; assay type: ADME, organism-based; in short: as §1
Blood [11] = test: Biodistribution in blood of C57BL/6 mouse bearing mouse B16-F0 cells at 0.74 to 0.92 MBq, iv after 1 hr; assay type: ADME, organism-based; in short: as §1
[12] = Biodistribution in uvea of C57BL/6 mouse bearing mouse B16-F0 cells at 0.74 to 0.92 MBq, iv after 24 hrs; assay type: ADME, organism-based, Uveal tract; in short: as §2
[13] = Biodistribution in tumor of C57BL/6 mouse bearing mouse B16-F0 cells at 0.74 to 0.92 MBq, iv after 24 hrs; assay type: ADME, organism-based, Neoplasm; in short: as §2
Lung [14] = test: Biodistribution in lung of C57BL/6 mouse bearing mouse B16-F0 cells at 0.74 to 0.92 MBq, iv after 1 hr; assay type: ADME, organism-based; in short: as §1
[15] = Biodistribution in intestinal content of C57BL/6 mouse bearing mouse B16-F0 cells at 0.74 to 0.92 MBq, iv after 24 hrs; assay type: ADME, organism-based; in short: as §1
[16] = Biodistribution in Stomach content of C57BL/6 mouse bearing mouse B16-F0 cells at 0.74 to 0.92 MBq, iv after 6 hrs; assay type: ADME, organism-based; in short: as §1
[17] = Ratio of drug level in tumor to liver of C57BL/6 mouse bearing mouse B16-F0 cells at 0.74 to 0.92 MBq, iv after 3 hrs; assay type: ADME, organism-based; in short: as §3
[18] = Biodistribution in intestinal content of C57BL/6 mouse bearing mouse B16-F0 cells at 0.74 to 0.92 MBq, iv after 3 hrs; assay type: ADME, organism-based; in short: as §1
Muscle tissue [19] = test: Biodistribution in muscle of C57BL/6 mouse bearing mouse B16-F0 cells at 0.74 to 0.92 MBq, iv after 3 hrs; assay type: ADME, organism-based; in short: as §1
Spleen [20] = test: Biodistribution in spleen of C57BL/6 mouse bearing mouse B16-F0 cells at 0.74 to 0.92 MBq, iv after 6 hrs; assay type: ADME, organism-based; in short: as §2
Liver [21] = test: Biodistribution in liver of C57BL/6 mouse bearing mouse B16-F0 cells at 0.74 to 0.92 MBq, iv after 24 hrs; assay type: ADME, organism-based; in short: as §1
Kidney [22] = test: Biodistribution in kidney of C57BL/6 mouse bearing mouse B16-F0 cells at 0.74 to 0.92 MBq, iv after 3 hrs; assay type: ADME, organism-based; in short: as §1
Pancreas = test: Biodistribution in pancreas of C57BL/6 mouse bearing mouse B16-F0 cells at 0.74 to 0.92 MBq, iv after 1 hr; assay type: ADME, organism-based; in short: as §1
[23] = Biodistribution in tumor of C57BL/6 mouse bearing mouse B16-F0 cells at 0.74 to 0.92 MBq, iv after 1 hr; assay type: ADME, organism-based, Neoplasm; in short: as §2
Lung [24] = test: Biodistribution in lung of C57BL/6 mouse bearing mouse B16-F0 cells at 0.74 to 0.92 MBq, iv after 6 hrs; assay type: ADME, organism-based; in short: as §1
Spleen [25] = test: Biodistribution in spleen of C57BL/6 mouse bearing mouse B16-F0 cells at 0.74 to 0.92 MBq, iv after 1 hr; assay type: ADME, organism-based; in short: as §2
[26] = Ratio of drug level in tumor to brain of C57BL/6 mouse bearing mouse B16-F0 cells at 0.74 to 0.92 MBq, iv after 3 hrs; assay type: ADME, organism-based; in short: as §3
Lung [27] = test: Biodistribution in lung of C57BL/6 mouse bearing mouse B16-F0 cells at 0.74 to 0.92 MBq, iv after 3 hrs; assay type: ADME, organism-based; in short: as §1
Muscle tissue [28] = test: Biodistribution in muscle of C57BL/6 mouse bearing mouse B16-F0 cells at 0.74 to 0.92 MBq, iv after 1 hr; assay type: ADME, organism-based; in short: as §1
Liver [29] = test: Biodistribution in liver of C57BL/6 mouse bearing mouse B16-F0 cells at 0.74 to 0.92 MBq, iv after 1 hr; assay type: ADME, organism-based; in short: as §1
[30] = Biodistribution in uvea of C57BL/6 mouse bearing mouse B16-F0 cells at 0.74 to 0.92 MBq, iv after 1 hr; assay type: ADME, organism-based, Uveal tract; in short: as §2
Spleen [31] = test: Biodistribution in spleen of C57BL/6 mouse bearing mouse B16-F0 cells at 0.74 to 0.92 MBq, iv after 3 hrs; assay type: ADME, organism-based; in short: as §2
Thyroid gland [32] = test: Biodistribution in thyroid of C57BL/6 mouse bearing mouse B16-F0 cells at 0.74 to 0.92 MBq, iv after 6 hrs; assay type: ADME, organism-based; in short: as §2
Thyroid gland [33] = test: Biodistribution in thyroid of C57BL/6 mouse bearing mouse B16-F0 cells at 0.74 to 0.92 MBq, iv after 24 hrs; assay type: ADME, organism-based; in short: as §2

Drug uptake [3] [% ID/g]	Ratio [4]	Drug uptake (Kidney [5]) [% ID/g]	Drug uptake [6] [% ID/g]	Ratio [7]	Drug uptake (Brain) [% ID/g]	Drug uptake [9] [% ID/g]	Drug uptake (Blood [10]) [% ID/g]	Drug uptake (Blood [11]) [% ID/g]	Drug uptake [12] [% ID/g]	Drug uptake [13] [% ID/g]	Drug uptake (Lung [14]) [% ID/g]	Drug uptake [16] [% ID/g]	Ratio [17]	Drug uptake [18] [% ID/g]	Drug uptake (Muscle tissue [19]) [% ID/g]	Drug uptake (Liver [21]) [% ID/g]	Drug uptake (Kidney [22]) [% ID/g]	Drug uptake [23] [% ID/g]	Drug uptake (Lung [24]) [% ID/g]	Compound	other results
17.2	2.42	7.6	15.78	5.39	1.96	5.9	5.57	7.01	22.27	12.1	9.41	65.36	2.85	20.65	1.14	2.25	12.59	19.6	5.32	CCN(CC)CCNC(=O)c1ccc2cc([125I])ccc2n1.Cl.Cl	Drug uptake (Muscle tissue [1]): 0.95 % ID/g; Drug uptake [2]: 2.33 % ID/g; Drug uptake [8]: 23.36 % ID/g; Drug uptake [15]: 1.45 % ID/g; Drug uptake (Spleen [20]): 7.6 % ID/g; Drug uptake (Pancreas): 9.8 % ID/g; Drug uptake (Spleen [25]): 11.56 % ID/g; Ratio [26]: 30.54; Drug uptake (Lung [27]): 5.58 % ID/g; Drug uptake (Muscle tissue [28]): 1.79 % ID/g; Drug uptake (Liver [29]): 10.92 % ID/g; Drug uptake [30]: 32.71 % ID/g; Drug uptake (Spleen [31]): 10.63 % ID/g
7.8	4.41	1.82	182.62	11.2	1.46	2	1.91	3.57	9.95	5	5.17	10.06	2.74	138.09	0.29	0.45	3.09	8.8	1.45	CCN(CC)CCNC(=O)c1cc2cc([125I])ccc2o1.Cl	Drug uptake (Muscle tissue [1]): 0.19 % ID/g; Drug uptake [2]: 1.61 % ID/g; Drug uptake (Thyroid gland [32]): 40.63 % ID/g; Drug uptake [8]: 135.67 % ID/g; Drug uptake [15]: 2.33 % ID/g; Drug uptake (Spleen [20]): 11.34 % ID/g; Drug uptake (Spleen [25]): 10.68 % ID/g; Ratio [26]: 31.29; Drug uptake (Lung [27]): 1.92 % ID/g; Drug uptake (Muscle tissue [28]): 0.96 % ID/g; Drug uptake (Liver [29]): 6.44 % ID/g; Drug uptake (Thyroid gland [33]): 30.38 % ID/g; Drug uptake [30]: 28.64 % ID/g
9.8	2.71	2.5	76.74	5.07	4.84	0.8	0.79	1.6	8.81	8.2	14.41	21.84	1.96	112.56	0.49	1.61	4.19	8.3	1.7	CCN(CC)CCNC(=O)c1cc2cc([125I])ccc2[nH]1.Cl	Drug uptake (Muscle tissue [1]): 0.31 % ID/g; Drug uptake [2]: 2.1 % ID/g; Drug uptake [8]: 79.85 % ID/g; Drug uptake [15]: 3.31 % ID/g; Drug uptake (Spleen [20]): 1.68 % ID/g; Drug uptake (Pancreas): 7.15 % ID/g; Drug uptake (Spleen [25]): 8.09 % ID/g; Ratio [26]: 3.91; Drug uptake (Lung [27]): 3.46 % ID/g; Drug uptake (Muscle tissue [28]): 1.5 % ID/g; Drug uptake (Liver [29]): 11.86 % ID/g; Drug uptake [30]: 11.7 % ID/g; Drug uptake (Spleen [31]): 2.79 % ID/g
40.7	5.4	7.69	15.22	14.54	2.34	12.5	2.91	3.45	32.44	21.7	7.83	21.09	3.12	17.45	0.86	1.49	9.3	17	4.46	CCN(CC)CCNC(=O)c1cnc2cc([125I])ccc2n1.Cl.Cl	Drug uptake (Muscle tissue [1]): 0.87 % ID/g; Drug uptake (Thyroid gland [32]): 83.77 % ID/g; Drug uptake (Pancreas): 7.6 % ID/g; Drug uptake (Spleen [25]): 14.21 % ID/g; Ratio [26]: 26.87; Drug uptake (Lung [27]): 5.68 % ID/g; Drug uptake (Muscle tissue [28]): 2.04 % ID/g; Drug uptake (Liver [29]): 13.18 % ID/g; Drug uptake (Thyroid gland [33]): 94.22 % ID/g; Drug uptake [30]: 33.82 % ID/g; Drug uptake (Spleen [31]): 4.69 % ID/g
7.9	5.14	2.11	42.97	16.4	0.3	3.1	2.65	2.15	14.55	7.1	3.68	28.44	3.52	68.64	0.43	0.43	2.66	7.3	2.05	CCN(CC)CCNC(=O)c1cc2c([125I])cccc2cn1.Cl.Cl	Drug uptake [2]: 0.75 % ID/g; Drug uptake (Thyroid gland [32]): 48.93 % ID/g; Drug uptake [8]: 29.16 % ID/g; Drug uptake [15]: 1.7 % ID/g; Drug uptake (Pancreas): 2.39 % ID/g; Drug uptake (Spleen [25]): 2.83 % ID/g; Ratio [26]: 79.11; Drug uptake (Lung [27]): 2.76 % ID/g; Drug uptake (Muscle tissue [28]): 0.74 % ID/g; Drug uptake (Liver [29]): 3.86 % ID/g; Drug uptake (Thyroid gland [33]): 88.65 % ID/g; Drug uptake [30]: 18.08 % ID/g
